# From ChEMBL document CHEMBL1145016, “Synthesis and antitumor activity of conjugates of muramyldipeptide or normuramyldipeptide with hydroxyacridine/acridone derivatives” (J Med Chem, 2003)
# Calls of active or inactive are those of the source.
# Legend:
# [1] = Tested for cytotoxicity (lethal concentration) of compound, activity expressed as MID log LC50; format: functional
# Procedure, shortened: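 MID is the calculated mean of LC50 concentrations (M) across the cell line panel, where LC50 is the half-lethal concentration. It is reported as a log value.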
# Mus musculus [2] = experiment: Evaluated in vivo for percent growth delay in mice at 1.50 mg/kg for 10 days by intraperitoneal treatment on UACC-62 melanoma cell line; format: functional; conditions: dose 1.5 mg/kg
# [3] = Evaluated in vivo for intraperitoneal score in hallow fiber assay; format: functional
# Procedure, shortened: (§1)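 NCI hollow fiber preliminary in vivo assay; scores recorded separately for intraperitoneal (ip) and subcutaneous (sc) fiber implantation sites, with an activity criterion applied (Y/N). Procedure detailed in prior work.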
# Mus musculus [4] = experiment: Evaluated in vivo for percent growth delay in mice at 1.00 mg/kg for 7 days by intraperitoneal treatment on AS283 lymphoma cell line; format: functional
# Mus musculus [5] = experiment: Evaluated in vivo for percent growth delay in mice at 0.90 mg/kg for 5 days by intraperitoneal treatment on HCT-15 colon cell line; format: functional; conditions: dose 0.9 mg/kg
# [6] = Evaluated in vivo for intraperitoneal + subcutaneous score in hallow fiber assay; format: functional; procedure, shortened: as §1
# Mus musculus [7] = experiment: Evaluated in vivo for toxic deaths of mice at 1.50 mg/kg for 10 days by intraperitoneal treatment on UACC-62 melanoma cell line; format: toxicity, organism-based; design: dose 1.5 mg/kg, route intraperitoneal; conditions: ip, 1.5 mg/kg, 240 h
# Procedure, shortened: (§2)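 Nude mice carrying subcutaneous human tumor xenografts, tested at NCI Bethesda; compound given on the stated schedule, intraperitoneally (IP) or intravenously (IV). Three dose levels were tested, and the table reports only the optimal one. Toxic deaths are scored per treatment group alongside tumor weight end points.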
# Mus musculus [8] = experiment: Evaluated in vivo for toxic deaths of mice at 0.90 mg/kg for 5 days by intraperitoneal treatment on HCT-15 colon cell line; format: toxicity, organism-based; design: dose 0.9 mg/kg, route intraperitoneal; conditions: ip, 0.9 mg/kg, 120 h; procedure, shortened: as §2
# Mus musculus [9] = experiment: Evaluated in vivo for percent growth delay in mice at 0.67 mg/kg for 12 days by intraperitoneal treatment on COLO 205 colon cell line; format: functional
# Mus musculus [10] = experiment: Evaluated in vivo for toxic deaths of mice at 1.80 mg/kg for 24 (38) days by intravenous treatment on MDA-MB-435 breast […] cell line; format: toxicity, organism-based; design: dose 1.8 mg/kg, route intravenous; conditions: 1.8 mg/kg; procedure, shortened: as §2
# Mus musculus [11] = experiment: Evaluated in vivo for percent growth delay in mice at 1.80 mg/kg for 24 (38) days by intravenous treatment on MDA-MB-435 breast cell line; format: functional; conditions: dose 1.8 mg/kg
# Mus musculus [12] = experiment: Evaluated in vivo for toxic deaths of mice at 1.34 mg/kg for 7 days by intraperitoneal treatment on NCI-H460 non-small cell lung cell line; format: toxicity, organism-based; design: dose 1.34 mg/kg, route intraperitoneal; conditions: ip, 168 h; procedure, shortened: as §2
# Mus musculus [13] = experiment: Evaluated in vivo for percent of tumor weight in treated/control of mice at 1.00 mg/kg for 7 days by intraperitoneal treatment on AS283 lymphoma cell line; format: functional
# Mus musculus [14] = experiment: Evaluated in vivo for percent of tumor weight in treated/control of mice at 0.90 mg/kg for 5 days by intraperitoneal treatment on HCT-15 colon cell line; format: functional; conditions: dose 0.9 mg/kg
# Mus musculus [15] = experiment: Evaluated in vivo for percent of tumor weight in treated/control of mice at 1.34 mg/kg for 7 days by intraperitoneal treatment on NCI-H460 non-small cell lung cell line; format: functional
# Mus musculus [16] = experiment: Evaluated in vivo for percent of tumor weight in treated/control of mice at 1.50 mg/kg for 10 days by intraperitoneal treatment on UACC-62 melanoma cell line; format: functional; conditions: dose 1.5 mg/kg
# Mus musculus [17] = experiment: Evaluated in vivo for toxic deaths of mice at 0.90 mg/kg for 7 days by intraperitoneal treatment on RXF-393 renal cell line; format: toxicity, organism-based; design: dose 0.9 mg/kg, route intraperitoneal; conditions: ip, 0.9 mg/kg, 168 h; procedure, shortened: as §2
# Mus musculus [18] = experiment: Evaluated in vivo for percent of tumor weight in treated/control of mice at 0.90 mg/kg for 7 days by intraperitoneal treatment on RXF-393 renal cell line; format: functional; conditions: dose 0.9 mg/kg
# Mus musculus [19] = experiment: Evaluated in vivo for percent growth delay in mice at 0.90 mg/kg for 7 days by intraperitoneal treatment on RXF-393 renal cell line; format: functional; conditions: dose 0.9 mg/kg
# Mus musculus [20] = experiment: Evaluated in vivo for toxic deaths of mice at 1.00 mg/kg for 7 days by intraperitoneal treatment on AS283 lymphoma cell line; format: toxicity, organism-based; design: dose 1 mg/kg, route intraperitoneal; conditions: ip, 168 h; procedure, shortened: as §2
# Mus musculus [21] = experiment: Evaluated in vivo for percent of tumor weight in treated/control of mice at 1.80 mg/kg for 24 (38) days by intravenous treatment on MDA-MB-435 breast cell line; format: functional; conditions: dose 1.8 mg/kg
# Mus musculus [22] = experiment: Evaluated in vivo for percent of tumor weight in treated/control of mice at 0.67 mg/kg for 12 days by intraperitoneal treatment on COLO 205 colon cell line; format: functional
# Mus musculus [23] = experiment: Evaluated in vivo for percent growth delay in mice at 1.34 mg/kg for 7 days by intraperitoneal treatment on NCI-H460 non-small cell lung cell line; format: functional
# [24] = Evaluated in vivo for subcutaneous score in hallow fiber assay; format: functional; procedure, shortened: as §1
# Mus musculus [25] = experiment: Evaluated in vivo for toxic deaths of mice at 0.67 mg/kg for 12 days by intraperitoneal treatment on COLO 205 colon cell line; format: toxicity, organism-based; design: dose 0.67 mg/kg, route intraperitoneal; conditions: ip, 288 h; procedure, shortened: as §2
# Mus musculus [26] = experiment: Evaluated in vivo for toxic deaths of mice at 5.60 mg/kg for 12 days by intraperitoneal treatment on COLO 205 colon cell line; format: toxicity, organism-based; design: dose 5.6 mg/kg, route intraperitoneal; conditions: ip, 5.6 mg/kg, 288 h; procedure, shortened: as §2
# Mus musculus [27] = experiment: Evaluated in vivo for percent growth delay in mice at 5.60 mg/kg for 11 days by intraperitoneal treatment on A498 renal cell line; conditions: dose 5.6 mg/kg
# Mus musculus [28] = experiment: Evaluated in vivo for percent of tumor weight in treated/control of mice at 8.40 mg/kg for 8 days by intraperitoneal treatment on UACC-62 melanoma cell line; conditions: dose 8.4 mg/kg
# Mus musculus [29] = experiment: Evaluated in vivo for percent growth delay in mice at 3.35 mg/kg for 7 days by intraperitoneal treatment on SK-MEL-28 melanoma cell line
# Mus musculus [30] = experiment: Evaluated in vivo for percent growth delay in mice at 3.35 mg/kg for 10 days by intraperitoneal treatment on NCI-H522 non-small cell lung cell line
# Mus musculus [31] = experiment: Evaluated in vivo for percent growth delay in mice at 5.60 mg/kg for 7 days by intraperitoneal treatment on AS283 lymphoma cell line; format: functional; conditions: dose 5.6 mg/kg
# Mus musculus [32] = experiment: Evaluated in vivo for toxic deaths of mice at 5.60 mg/kg for 5 days by intraperitoneal treatment on HCT-15 colon cell line; format: toxicity, organism-based; design: dose 5.6 mg/kg, route intraperitoneal; conditions: ip, 5.6 mg/kg, 120 h; procedure, shortened: as §2
# Mus musculus [33] = experiment: Evaluated in vivo for toxic deaths of mice at 5.60 mg/kg for 24 (38) days by intraperitoneal treatment on MDA-MB-435 breast […] cell line; format: toxicity, organism-based; design: dose 5.6 mg/kg, route intraperitoneal; conditions: ip, 5.6 mg/kg; procedure, shortened: as §2
# Mus musculus [34] = experiment: Evaluated in vivo for percent of tumor weight in treated/control of mice at 5.60 mg/kg for 8 days by intraperitoneal treatment on COLO 205 colon cell line; conditions: dose 5.6 mg/kg
# Mus musculus [35] = experiment: Evaluated in vivo for percent growth delay in mice at 5.60 mg/kg for 8 days by intraperitoneal treatment on COLO 205 colon cell line; conditions: dose 5.6 mg/kg
# Mus musculus [36] = experiment: Evaluated in vivo for percent growth delay in mice at 8.40 mg/kg for 8 days by intraperitoneal treatment on UACC-62 melanoma cell line; conditions: dose 8.4 mg/kg
# Mus musculus [37] = experiment: Evaluated in vivo for toxic deaths of mice at 8.40 mg/kg for 8 days by intraperitoneal treatment on UACC-62 melanoma cell line; conditions: ip, 8.4 mg/kg, 192 h
# Mus musculus [38] = experiment: Evaluated in vivo for percent of tumor weight in treated/control of mice at 5.60 mg/kg by intraperitoneal treatment; conditions: dose 5.6 mg/kg
# Mus musculus [39] = experiment: Evaluated in vivo for percent of tumor weight in treated/control of mice at 3.35 mg/kg for 7 days by intraperitoneal treatment on SK-MEL-28 melanoma cell line
# Mus musculus [40] = experiment: Evaluated in vivo for percent treated/control of mice at 3.35 mg/kg for 10 days by intraperitoneal treatment on NCI-H522 non-small cell lung cell line
# Mus musculus [41] = experiment: Evaluated in vivo for percent growth delay in mice at 5.60 mg/kg for 15 days by intraperitoneal treatment on UACC-257 melanoma cell line; conditions: dose 5.6 mg/kg
# Mus musculus [42] = experiment: Evaluated in vivo for toxic deaths of mice at 3.35 mg/kg for 7 days by intraperitoneal treatment on SK-MEL-28 melanoma cell line; conditions: ip, 168 h
# Mus musculus [43] = experiment: Evaluated in vivo for percent of tumor weight in treated/control of mice 5.60 at mg/kg for 11 days by intraperitoneal treatment on A498 renal cell line
# Mus musculus [44] = experiment: Evaluated in vivo for toxic deaths of mice at 3.35 mg/kg for 10 days by intraperitoneal treatment on NCI-H522 non-small cell lung cell line; conditions: ip, 240 h
# NCI-H460 = experiment: Tested for cytotoxicity of compound against NCI-H460 (lung)cell line; IA means inactive.; format: functional, cell-based; conditions: Homo sapiens
# SF-268 = experiment: Tested for cytotoxicity of compound against SF-268 (CNS) cell line; IA means inactive.; format: functional, cell-based; conditions: Homo sapiens
# MCF7 = experiment: Tested for cytotoxicity of compound against MCF-7 (breast) cell line; IA means inactive.; format: functional, cell-based; conditions: Homo sapiens
smiles,measurement,setting,value
O=[N+]([O-])c1cccc2nc3ccccc3c(NCCO)c12,MID log LC50,[1],5.9 M
CC(=O)N[C@@H]1[C@H](OCc2ccccc2)OC(CO)C(O)[C@H]1OC(C)C(=O)N[C@H](C)C(=O)N[C@H](CCC(=O)OCCNc1c2ccccc2nc2cccc([N+](=O)[O-])c12)C(N)=O (stereo not given in full),Growth delay (T-C/C),Mus musculus [2],2%
same,Score,[3],12
same,Growth delay (T-C/C),Mus musculus [4],9%
same,Growth delay (T-C/C),Mus musculus [5],5%
same,Score,[6],20
same,Toxic deaths,Mus musculus [7],0
same,Toxic deaths,Mus musculus [8],2
same,Growth delay (T-C/C),Mus musculus [9],11%
same,Toxic deaths,Mus musculus [10],2
same,Growth delay (T-C/C),Mus musculus [11],17%
same,MID log LC50,[1],6.85 M
same,Toxic deaths,Mus musculus [12],1
same,Tumor weight,Mus musculus [13],63%
same,Tumor weight,Mus musculus [14],79%
same,Tumor weight,Mus musculus [15],54%
same,Tumor weight,Mus musculus [16],89%
same,Toxic deaths,Mus musculus [17],0
same,Tumor weight,Mus musculus [18],81%
same,Growth delay (T-C/C),Mus musculus [19],32%
same,Toxic deaths,Mus musculus [20],0
same,Tumor weight,Mus musculus [21],60%
same,Tumor weight,Mus musculus [22],75%
same,Growth delay (T-C/C),Mus musculus [23],21%
same,Score,[24],8
same,Toxic deaths,Mus musculus [25],0
CC(=O)N[C@@H]1[C@H](OCc2ccccc2)OC(CO)C(O)[C@H]1OC(C)C(=O)N[C@H](C)C(=O)N[C@H](CCC(=O)OCCCNc1c2ccccc2nc2cccc([N+](=O)[O-])c12)C(N)=O (stereo not given in full),Toxic deaths,Mus musculus [26],1
same,Growth delay (T-C/C),Mus musculus [27],3%
same,Tumor weight,Mus musculus [28],1%
same,Growth delay (T-C/C),Mus musculus [29],-3%
same,Score,[3],2
same,Score,[6],4
same,Growth delay (T-C/C),Mus musculus [30],1%
same,MID log LC50,[1],5.78 M
same,Growth delay (T-C/C),Mus musculus [31],16%
same,Toxic deaths,Mus musculus [32],2
same,Toxic deaths,Mus musculus [33],1
same,Tumor weight,Mus musculus [34],65%
same,Growth delay (T-C/C),Mus musculus [35],-7%
same,Growth delay (T-C/C),Mus musculus [36],107%
same,Toxic deaths,Mus musculus [37],0
same,Tumor weight,Mus musculus [38],60%
same,Tumor weight,Mus musculus [39],105%
same,Tumor weight,Mus musculus [40],89%
same,Growth delay (T-C/C),Mus musculus [41],1%
same,Toxic deaths,Mus musculus [42],0
same,Tumor weight,Mus musculus [43],68%
same,Toxic deaths,Mus musculus [44],1
same,Score,[24],2
CC(=O)N[C@@H]1[C@H](OCc2ccccc2)OC(CO)C(O)[C@H]1OC(C)C(=O)N[C@@H](C(=O)N[C@H](CCC(=O)OCCNC(=O)c1cccc2c(=O)c3ccccc3[nH]c12)C(N)=O)C(C)C (stereo not given in full),IA,NCI-H460,inactive
same,IA,SF-268,inactive
same,IA,MCF7,inactive
CC(=O)N[C@@H]1[C@H](OCc2ccccc2)OC(CO)C(O)[C@H]1OC(C)C(=O)N[C@H](C)C(=O)N[C@H](CCC(=O)OCCNC(=O)c1cccc2cc3ccccc3nc12)C(N)=O (stereo not given in full),IA,NCI-H460,inactive
same,IA,SF-268,inactive
same,IA,MCF7,inactive
